Compound activity (PubChem)
APJ ag: activates the human apelin receptor APJ; AID 2520; activation, % at 20 µM; CHO-K1 APJ PathHunter beta-arrestin, luminescence; 0% DMSO wells, 100% apelin; P35414; hit rate 0.11% among 330,000;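 active = activation more than six SD over the plate average, tested at 20 µM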;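 also: 0% = DMSO alone and 100% = apelin-13 at 10 nM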
Target sequence (P35414 whole entry, looked up): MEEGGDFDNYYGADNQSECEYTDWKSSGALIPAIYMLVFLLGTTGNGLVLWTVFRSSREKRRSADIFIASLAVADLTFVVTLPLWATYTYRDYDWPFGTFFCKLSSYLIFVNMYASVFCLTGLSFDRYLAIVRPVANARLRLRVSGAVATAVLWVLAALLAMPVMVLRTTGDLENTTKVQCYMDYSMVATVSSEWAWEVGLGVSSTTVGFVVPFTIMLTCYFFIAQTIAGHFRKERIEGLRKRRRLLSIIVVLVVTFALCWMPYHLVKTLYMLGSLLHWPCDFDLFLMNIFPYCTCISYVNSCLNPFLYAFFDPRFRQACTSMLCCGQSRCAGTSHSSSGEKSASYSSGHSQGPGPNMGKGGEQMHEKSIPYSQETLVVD
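Test system: CHO-K1 APJ beta-arrestin complementation cell line. Amount: cell density 1000 per well. Controls: DMSO negative, 10 nM Apelin-13 positive. Signal: luminescent beta-gal fragment complementation, chemiluminescent substrate. Read-out basis: agonist-driven arrestin binding to APJ. Timing: compound stimulation 90 min at 25 °C, detection 60 min.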
CCR6 antagonist: antagonists of human CCR6 receptor; CHO-K1 CCR6 PathHunter beta-arrestin, luminescence, CCL20-stimulated; inhibition, % at 20 µM; hit rate 0.49% among 340,000; AID 493098;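 active = compounds whose inhibition of the agonist-driven luminescence signal at 20 µM reaches about 50%, limit read from the data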;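 also: cells stimulated with CCL20 at 14 nM final; plate controls were DMSO with CCL20 for no effect and DMSO without agonist for full effect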
CXCR6 inh: CXCR6 (human) receptor inhibition; O00574; CHO-K1 PathHunter CXCR6 beta-arrestin, luminescence; inhibition, % at 20 µM; hit rate 0.36% among 360,000; AID 602244; in the data active = inhibition above about 34%, passing the limit was not always enough;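 also: antagonist mode with CXCL16 agonist at 10 nM final; 0% = 10 nM CXCL16 with DMSO and 100% = unstimulated wells without agonist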
APJ antagonist: antagonists of human APJ apelin receptor | AID 2521 | CHO-K1 APJ beta-arrestin complementation, luminescence | inhibition, % at 20 µM | hit rate 0.32% among 330,000 | P35414;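 active = inhibition above about 40% at 20 µM, limit read from the data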;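 also: cells challenged with 10 nM apelin-13 agonist together with compound; plate controls were apelin-13 plus DMSO wells for no effect and DMSO wells lacking apelin-13 for full effect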
EBI2 block: blocks human EBI2 receptor beta-arrestin signaling | EBI2 beta-arrestin recruitment, luminescence, 7a,25-OHC stimulated | inhibition, % at 5 µM | hit rate 0.81% among 360,000 | AID 651636; in the data active = inhibition above about 38%;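 also: enzyme fragment complementation signal reports receptor beta-arrestin coupling in cells; 0% = agonist plus DMSO wells and 100% = wells without agonist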
EBI2 conf: EBI2 (human) antagonism, single concentration confirmation; hit rate 29% among 2,400; AID 651997; inhibition, % at 5 µM; shares compounds with EBI2 block; EBI2 beta-arrestin luminescence, 7a,25-OHC antagonism;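 active = inhibition of at least 50%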
EBI2 ag: counter-screen for EBI2 antagonists: EBI2 agonist activity. EBI2-expressing cells, agonist mode, luminescence, 60 min; 0% vehicle, 100% 7α,25-dihydroxycholesterol control. 2,400 tested, under 10 active. AID 652000. activation, % at 5 µM. shares compounds with EBI2 block;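 active = activation of at least 50%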
bGal cs: beta-galactosidase inhibition counter-screen | inhibition, % at 5 µM | purified beta-galactosidase, luminescent Galacton Star, 15 min | shares compounds with EBI2 block | hit rate 1% among 2,400;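 active = replicate-average signal at least 3 plate SD below neutral wells, shown as high inhibition, flagging enzyme-inhibiting false positives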;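 also: 0% = DMSO wells with enzyme and 100% = wells lacking enzyme; higher means stronger loss of beta-gal luminescence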
* = called active by the depositor; . = not tested or not shown. Most compounds without a hit are left out; they make up all but 1.5% or so of the library.

SMILES	APJ ag	CCR6 antagonist	CXCR6 inh	APJ antagonist	EBI2 block	EBI2 conf	EBI2 ag	bGal cs
CC(C)C[C@H]1CN(CCCC[C@H]2CNC(=O)C(=O)N2Cc2ccccc2)C(=O)C(=O)N1CCc1ccc(O)cc1	.	.	-5.2	.	-8.8	.	.	.
COc1ccc([C@H]2CC(=O)C=C(C#CC(C)(C)C)C2)cc1	1.3	14.1	-18.3	-11.8	66.3*	66.7*	0.0	-11.1
Cc1ccc2nc(-c3ccc(C#N)cc3)c(Cc3ccccc3C(F)(F)F)n2c1	.	.	15.3	.	46.7*	13.3	-1.0	-9.0
O=C(/C=C/c1ccc(Br)cc1)NC1CCCCCC1	-1.6	7.8	-1.8	11.8	64.5*	60.7*	-0.6	9.4
CCC(C)NC(=O)c1cc(Cl)c(NC(=O)C2=C(C)OCCS2)cc1OC (stereo not given)	-1.1	2.0	2.1	7.8	25.6	.	.	.
CC(=NNC(=O)CSCC(=O)NN=C(C)c1ccccc1)c1ccccc1	.	7.9	-0.3	.	1.5	.	.	.
CCOC(=O)[C@]12CCC=C1N(Cc1ccc3c(c1)OCO3)C(=O)[C@H](CC(=O)NCc1ccc(C)o1)C2	.	.	-0.1	.	-5.8	.	.	.
COc1cc(/C=C/C(=O)N2CCN(Cc3ccccc3)CC2)cc(OC)c1OC	-0.8	12.4	4.2	17.6	60.9*	27.0	0.6	7.5
O=C(/C=C/c1ccccc1)N1CCN(CC(O)COc2ccccc2)CC1 (stereo not given)	-5.1	2.9	7.2	2.6	82.1*	54.5*	-1.5	-10.1
C/C=C\C=C\C(=O)N1CC2(CC(c3cccc(NC(=O)COc4ccc(Cl)cc4)c3)=NO2)C[C@H]1C(N)=O (stereo not given in full)	9.5	-3.6	-7.7	-38.1	48.0*	47.4	1.5	5.4
CN(CCOc1ccccc1)C(=O)C1CCC(=O)N(CCc2ccc(Cl)cc2)C1 (stereo not given)	0.4	13.6	0.7	-10.6	53.9*	38.6	1.2	-2.2
Cc1ccc(OCCOC(=O)C2CCN(S(=O)(=O)c3ccc(C)c(C)c3)CC2)cc1	-1.7	1.8	-1.0	11.1	56.3*	26.0	-0.1	6.5
Cc1[nH]c(-c2ccc(F)cc2)cc1C(=O)N1CCN(c2ccccc2)CC1	3.4	1.3	-12.2	19.2	86.0*	63.0*	-0.7	-20.5
COc1cc(-c2nnc(SCc3c(F)cccc3Cl)o2)cc(OC)c1OC	-2.4	8.0	-2.2	1.7	41.6*	46.8	0.8	0.2
COCCNC(=O)C1CCCN(Cc2ccccc2F)CC1 (stereo not given)	.	.	-2.7	.	-6.4	.	.	.
CC(C)N(C)c1ncnc2c1ncn2[C@H]1CN(Cc2ccc(-c3ccccc3)cc2)C[C@@H](CO)O1	.	.	-9.1	.	57.0*	46.3	0.3	-12.9
COc1ccc(C(=O)N2CCC(C(=O)c3c(C)cc(C)cc3C)CC2)cc1	0.9	14.3	-1.9	1.3	71.7*	41.9	-0.6	-8.3
Cc1ccc(-c2nnc(/C=C/c3ccccc3)o2)cc1	-1.0	11.8	-0.3	-9.3	48.7*	29.9	-0.6	-14.3
O=C(CSc1nc2ccc(Nc3nc(N4CCOCC4)nc(N4CCOCC4)n3)cc2s1)Nc1ccccc1Cl	2.7	-2.5	-6.4	-30.1	9.5	.	.	.
Cc1ccc(C(=O)N[C@H](C(=O)Nc2cccc(S(=O)(=O)N3CCOCC3)c2)C(C)C)cc1	.	.	6.0	.	-9.3	.	.	.
CC(=O)NC(c1ccccc1)c1nc(-c2cccc(C(F)(F)F)c2)cs1 (stereo not given)	.	.	-2.1	.	4.7	.	.	.
O=C(N/N=C\c1cn(-c2ccccc2)nc1-c1ccccc1)c1ccc(Br)o1	0.2	3.0	8.5	-3.6	7.3	.	.	.
Cn1cccc1CC(=O)N/N=C/c1ccc(C(C)(C)C)cc1	1.3	-3.9	-1.3	-17.4	9.2	.	.	.
Cc1ccc(S(=O)(=O)N2CCC(C(=O)OCCOc3ccccc3)CC2)cc1C	-4.1	12.6	-8.6	10.4	45.5*	40.2	-1.5	-20.1
Clc1cccc(Nc2nc(-c3ccncc3)cs2)c1	2.1	-12.4	-13.4	-4.2	52.2*	47.8	-0.5	-8.0
COc1cccc(C(=O)NCCN2CCC(n3c(=O)[nH]c4ccccc43)CC2)c1	.	.	-0.4	.	-2.6	.	.	.
